Reference: ChEMBL document CHEMBL3045864, “Fungistatic activity of bicyclo[4.3.0]-γ-lactones” (J Agric Food Chem, 2011)
Values after ≈ are worked out from the molar mass of the structure shown.

Columns and labels:
Format in all cases: functional, organism-based
[1] = system: Fusarium oxysporum; experiment: Fungistatic activity against Fusarium oxysporum AM 13 assessed as effect on diameter of fungal growth zone
Summary of the method: (§1)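 Agar dilution growth-zone assay. Lactones in DMSO were mixed into sterilized potato dextrose agar (0.01 mL DMSO per 1 mL agar) at final concentrations of 50–300 μg/mL. A fungal mycelium plug was placed on the agar and grown at 27 °C and 60–80% relative humidity. Growth-zone diameters were measured once DMSO-only control colonies reached 5.5–6.0 cm. Inhibition = (1 − Da/Db) × 100%. IC50 was taken from four concentrations, each run in triplicate. DDAC served as reference.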

[2] = system: Fusarium culmorum; experiment: Fungistatic activity against Fusarium culmorum AM 282 assessed as effect on diameter of fungal growth zone; summary of the method: as §1
[3] = system: Fusarium tricinctum; experiment: Fungistatic activity against Fusarium tricinctum AM 16 assessed as effect on diameter of fungal growth zone; summary of the method: as §1
[4] = system: Penicillium citrinum; experiment: Fungistatic activity against Penicillium citrinum AM 354 assessed as effect on diameter of fungal growth zone; summary of the method: as §1
[5] = system: Aspergillus ochraceus; experiment: Fungistatic activity against Aspergillus ochraceus AM 456 assessed as effect on diameter of fungal growth zone; summary of the method: as §1
[6] = Fusarium oxysporum, AM 13, read-out: IC50
[7] = Fusarium culmorum, AM 282, read-out: IC50

Q: `O=C1OC[C@@H]2CC=CC[C@H]12` was tested. Which IC50 [1, 6] did it give?
A: Its IC50 is 222 µg/mL (≈ 1610 µM).

Q: And the IC50 [2, 7]?
A: The IC50 was 171 µg/mL (≈ 1240 µM).

Q: How did the IC50 [1, 6] turn out when `O=C1OC[C@@H]2C[C@@H]3O[C@@H]3C[C@H]12` was run?
A: Its IC50 is 51.9 µg/mL (≈ 337 µM).

Q: And the IC50 [2, 7]?
A: Its IC50 is 59.7 µg/mL (≈ 387 µM).

Q: For `O=C1OC[C@@H]2C[C@@H](Br)[C@H](Br)C[C@H]12`, which IC50 [1, 6] is on record?
A: Its IC50 is 47.5 µg/mL (≈ 159 µM).

Q: And the IC50 [2, 7]?
A: The IC50 was 90.5 µg/mL (≈ 304 µM).

Q: What does the source list for `O=C1OC[C@@H]2CCCC[C@H]12`?
A: IC50 [1, 6]: 261 µg/mL (≈ 1860 µM); IC50 [2, 7]: 169 µg/mL (≈ 1210 µM)

Q: With `CC1(C)OC(=O)[C@@H]2CCCC[C@@H]21` as the compound, how does the IC50 [1, 6] read?
A: The IC50 was 162 µg/mL (≈ 965 µM).

Q: What about the IC50 [2, 7] of the same compound?
A: The IC50 was 121 µg/mL (≈ 717 µM).

Q: `O=C1OC(=O)[C@@H]2CC=CC[C@H]12` was tested. Which IC50 [1, 6] did it give?
A: Its IC50 is 220 µg/mL (≈ 1450 µM).

Q: And the IC50 [3]?
A: Its IC50 is 289 µg/mL (≈ 1900 µM).

Q: And the IC50 [4]?
A: The IC50 was over 350 µg/mL.

Q: What about the IC50 [5] of the same compound?
A: Its IC50 is 287 µg/mL (≈ 1880 µM).

Q: What about the IC50 [2, 7] of the same compound?
A: The IC50 was 310 µg/mL (≈ 2040 µM).

Q: For `O=C1OC[C@H]2CCC[C@H](Br)[C@@H]12` (racemic), which IC50 [1, 6] is on record?
A: Its IC50 is 184 µg/mL (≈ 840 µM).

Q: What about the IC50 [3] of the same compound?
A: Its IC50 is 173 µg/mL (≈ 791 µM).

Q: And the IC50 [4]?
A: Its IC50 is 282 µg/mL (≈ 1290 µM).

Q: And the IC50 [5]?
A: Its IC50 is 244 µg/mL (≈ 1120 µM).

Q: What about the IC50 [2, 7] of the same compound?
A: The IC50 was 133 µg/mL (≈ 608 µM).

Q: How did the IC50 [1] turn out when `CC1(C)OC(=O)[C@@H]2CCCC[C@@H]21` (racemic) was run?
A: The IC50 was 179.1 µg/mL (≈ 1060 µM).

Q: And the IC50 [3]?
A: Its IC50 is 213 µg/mL (≈ 1260 µM).

Q: And the IC50 [4]?
A: Its IC50 is 292 µg/mL (≈ 1730 µM).

Q: And the IC50 [5]?
A: Its IC50 is 160 µg/mL (≈ 949 µM).

Q: What about the IC50 [2] of the same compound?
A: The IC50 was 134.5 µg/mL (≈ 799 µM).

Q: What does the source list for `O=C1OC[C@H]2CC=CC[C@@H]12` (racemic)?
A: IC50 [1, 6]: 282 µg/mL (≈ 2040 µM); IC50 [3]: 221 µg/mL (≈ 1600 µM); IC50 [4]: > 350 µg/mL; IC50 [5]: 171 µg/mL (≈ 1240 µM); IC50 [2, 7]: 184 µg/mL (≈ 1330 µM)

Q: How did the IC50 [1, 6] turn out when `O=C1OC[C@H]2C[C@H]3O[C@H]3C[C@@H]12` (racemic) was run?
A: Its IC50 is 72.2 µg/mL (≈ 468 µM).

Q: What about the IC50 [3] of the same compound?
A: The IC50 was 156 µg/mL (≈ 1020 µM).

Q: And the IC50 [4]?
A: The IC50 was 312 µg/mL (≈ 2030 µM).

Q: And the IC50 [5]?
A: Its IC50 is 141 µg/mL (≈ 915 µM).

Q: And the IC50 [2, 7]?
A: Its IC50 is 90.4 µg/mL (≈ 586 µM).

Q: How did the IC50 [1, 6] turn out when `O=C1OC[C@H]2C[C@@H](Br)[C@H](Br)C[C@@H]12` (racemic) was run?
A: The IC50 was 30.1 µg/mL (≈ 101 µM).

Q: What about the IC50 [3] of the same compound?
A: Its IC50 is 110 µg/mL (≈ 371 µM).

Q: And the IC50 [4]?
A: Its IC50 is 306 µg/mL (≈ 1030 µM).

Q: And the IC50 [5]?
A: The IC50 was 219 µg/mL (≈ 735 µM).

Q: And the IC50 [2, 7]?
A: The IC50 was 81.5 µg/mL (≈ 274 µM).

Q: `O=C1OC[C@@H]2C[C@@H](Br)[C@H](O)C[C@H]12` (racemic) was tested. Which IC50 [1, 6] did it give?
A: The IC50 was 141 µg/mL (≈ 600 µM).

Q: And the IC50 [3]?
A: The IC50 was 211 µg/mL (≈ 898 µM).

Q: What about the IC50 [4] of the same compound?
A: Its IC50 is 292 µg/mL (≈ 1240 µM).

Q: And the IC50 [5]?
A: Its IC50 is 141 µg/mL (≈ 599 µM).

Q: And the IC50 [2, 7]?
A: The IC50 was 172 µg/mL (≈ 733 µM).

Q: Which results are given for `O=C1OC[C@H]2CCCC[C@@H]12` (racemic)?
A: IC50 [1, 6]: 314 µg/mL (≈ 2240 µM); IC50 [3]: 222 µg/mL (≈ 1580 µM); IC50 [4]: > 350 µg/mL; IC50 [5]: 187 µg/mL (≈ 1330 µM); IC50 [2, 7]: 147 µg/mL (≈ 1050 µM)

Q: For `CC1(C)OC(=O)[C@H]2CC=CC[C@H]21` (racemic), which IC50 [1, 6] is on record?
A: Its IC50 is 188 µg/mL (≈ 1130 µM).

Q: What about the IC50 [3] of the same compound?
A: Its IC50 is 205 µg/mL (≈ 1230 µM).

Q: What about the IC50 [4] of the same compound?
A: Its IC50 is 274 µg/mL (≈ 1650 µM).

Q: What about the IC50 [5] of the same compound?
A: The IC50 was 159 µg/mL (≈ 958 µM).

Q: And the IC50 [2, 7]?
A: Its IC50 is 183 µg/mL (≈ 1100 µM).

Q: For `CC1(C)OC(=O)[C@H]2C[C@H]3O[C@H]3C[C@H]21` (racemic), which IC50 [1, 6] is on record?
A: The IC50 was 95.3 µg/mL (≈ 523 µM).

Q: What about the IC50 [3] of the same compound?
A: The IC50 was 180 µg/mL (≈ 991 µM).

Q: And the IC50 [4]?
A: The IC50 was over 350 µg/mL.

Q: And the IC50 [5]?
A: The IC50 was 142 µg/mL (≈ 780 µM).

Q: And the IC50 [2, 7]?
A: The IC50 was 142 µg/mL (≈ 777 µM).

Q: Which IC50 [1, 6] does the source give for `CC1(C)OC(=O)[C@H]2C[C@@H](Br)[C@H](Br)C[C@H]21` (racemic) here?
A: The IC50 was 80.2 µg/mL (≈ 246 µM).

Q: What about the IC50 [3] of the same compound?
A: Its IC50 is 191 µg/mL (≈ 586 µM).

Q: What about the IC50 [4] of the same compound?
A: The IC50 was 255 µg/mL (≈ 782 µM).

Q: What about the IC50 [5] of the same compound?
A: The IC50 was 121 µg/mL (≈ 371 µM).

Q: And the IC50 [2, 7]?
A: The IC50 was 155 µg/mL (≈ 474 µM).

Q: Which IC50 [1, 6] does the source give for `CC1(C)OC(=O)[C@H]2C[C@@H](O)[C@H](Br)C[C@H]21` (racemic) here?
A: The IC50 was 170 µg/mL (≈ 648 µM).

Q: And the IC50 [3]?
A: The IC50 was 162 µg/mL (≈ 617 µM).

Q: What about the IC50 [4] of the same compound?
A: Its IC50 is 212 µg/mL (≈ 806 µM).

Q: And the IC50 [5]?
A: Its IC50 is 220 µg/mL (≈ 838 µM).

Q: And the IC50 [2, 7]?
A: The IC50 was 166 µg/mL (≈ 632 µM).

Q: What does the source list for `O=C1OCC2CCC(O)CC12` (racemic)?
A: IC50 [1, 6]: 127 µg/mL (≈ 811 µM); IC50 [3]: 161 µg/mL (≈ 1030 µM); IC50 [4]: > 350 µg/mL; IC50 [5]: 212 µg/mL (≈ 1360 µM); IC50 [2, 7]: 121 µg/mL (≈ 773 µM)

Q: Which IC50 [1, 6] does the source give for `O=C1OC(=O)C2CCCCC12` (racemic) here?
A: Its IC50 is 240 µg/mL (≈ 1560 µM).

Q: What about the IC50 [3] of the same compound?
A: Its IC50 is 303 µg/mL (≈ 1960 µM).

Q: What about the IC50 [4] of the same compound?
A: Its IC50 is over 350 µg/mL.

Q: And the IC50 [5]?
A: The IC50 was 342 µg/mL (≈ 2220 µM).

Q: And the IC50 [2, 7]?
A: Its IC50 is 292 µg/mL (≈ 1890 µM).

Q: For `CCCCCCCCCC[N+](C)(C)CCCCCCCCCC.[Cl-]` [DIDECYLDIMETHYLAMMONIUM CHLORIDE], which IC50 [1, 6] is on record?
A: Its IC50 is 24.2 µg/mL.

Q: And the IC50 [3]?
A: Its IC50 is 27.9 µg/mL.

Q: And the IC50 [4]?
A: Its IC50 is 41.6 µg/mL.

Q: And the IC50 [5]?
A: The IC50 was 51.3 µg/mL.

Q: And the IC50 [2, 7]?
A: Its IC50 is 24.5 µg/mL.
